Values after ≈ are worked out from the molar mass of the structure shown.
Tests used:
[1] = Kinetic solubility of the compound in water at pH 7 by HPLC analysis; type: physicochemical; conditions: read-out: Kinetic_solubility
[2] = Metabolic stability of the compound in human liver microsomes assessed as compound remaining after 1 hr; type: ADME, Microsome; conditions: read-out: Stability
Procedure, shortened: (§1)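 Pooled human or CD-1 mouse liver microsomes incubated with compound for 1 h. Percentage of compound remaining calculated from analyte/internal standard peak area ratios.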

[3] = Metabolic stability of the compound in CD-1 mouse liver microsomes assessed as compound remaining after 1 hr; type: ADME, Microsome; conditions: read-out: Stability; procedure, shortened: as §1
[4] = tested on: Mycobacterium tuberculosis; experiment: Antimicrobial activity against Mycobacterium tuberculosis infected in BALB/c mouse assessed as fold reduction in lung CFU at 100 mg/kg, po administered 11 days after post infection qd for 5 days per week for 3 weeks relative to PA-824; type: functional
Procedure, shortened: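 Groups of 7 M. tb-infected BALB/c mice dosed orally at 100 mg/kg daily, 5 days/week for 3 weeks, starting on day 11 postinfection. Readout is the average lung CFU reduction in treated mice divided by the average CFU reduction in mice given the reference nitroimidazooxazine.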

[5] = Ratio AUC (0 to infinity) in CD-1 mouse lung to AUC (0 to infinity) in CD-1 mouse plasma at 40 mg/kg, po; type: ADME, organism-based; parameters: dose 40 mg/kg, route oral; conditions: read-out: Ratio AUC
Procedure, shortened: (§2)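 CD-1 mice given a single oral dose of 40 mg/kg, suspended in 0.5% carboxymethylcellulose/0.08% Tween 80 in water. Plasma and lung samples quantified by LC-MS/MS. AUC extrapolated to infinity. Lung/plasma ratio is lung AUC divided by plasma AUC.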

[6] = AUC (0 to infinity) in CD-1 mouse lung at 40 mg/kg, po; type: ADME, organism-based; parameters: dose 40 mg/kg, route oral, time infinity; procedure, shortened: as §2
[7] = Cmax in CD-1 mouse plasma at 40 mg/kg, po; type: ADME, organism-based; parameters: dose 40 mg/kg, route oral; procedure, shortened: as §2
[8] = Cmax in CD-1 mouse lung at 40 mg/kg, po; type: ADME, organism-based; parameters: dose 40 mg/kg, route oral; procedure, shortened: as §2
[9] = AUC (0 to infinity) in CD-1 mouse plasma at 40 mg/kg, po; type: ADME, organism-based; parameters: dose 40 mg/kg, route oral, time infinity; procedure, shortened: as §2
[10] = Half life in CD-1 mouse plasma at 40 mg/kg, po; type: ADME, organism-based; parameters: dose 40 mg/kg, route oral; procedure, shortened: as §2
[11] = tested on: Mycobacterium tuberculosis; experiment: Antimicrobial activity against Mycobacterium tuberculosis infected in BALB/c mouse assessed as fold reduction in lung CFU at 100 mg/kg, po administered 70 days after post infection qd for 5 days per week for 3 weeks relative to OPC-67683; type: functional
Procedure, shortened: (§3)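 Chronic infection model in M. tb-infected BALB/c mice: oral dosing at 100 mg/kg daily, 5 days/week for 3 weeks, beginning about 70 days postinfection. Result expressed as fold lung CFU reduction relative to the reference drug.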

[12] = Half life in CD-1 mouse lung at 40 mg/kg, po; type: ADME, organism-based; parameters: dose 40 mg/kg, route oral; procedure, shortened: as §2
[13] = tested on: Mycobacterium tuberculosis; experiment: Antimicrobial activity against Mycobacterium tuberculosis infected in BALB/c mouse assessed as fold reduction in lung CFU at 100 mg/kg, po administered 70 days after post infection qd for 5 days per week for 3 weeks; type: functional; procedure, shortened: as §3
[14] = tested on: Mycobacterium tuberculosis; experiment: Antimicrobial activity against Mycobacterium tuberculosis infected in chronic BALB/c mouse infection model assessed as fold reduction in lung CFU at 100 mg/kg, po dministered 50 days after post infection qd for 5 days per week for 3 weeks; type: functional
Salmonella typhimurium [15] = experiment: Induction of mutagenesis in Salmonella Typhimurium TA100 in presence of rat liver S9 fraction by Ames test; type: toxicity, organism-based; conditions: salmonella enterica subsp. enterica serovar typhimurium
Procedure, shortened: (§4)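 MicroAmes reverse mutation screen in Salmonella TA98 and TA100, preincubated with and without rat liver S9, at 0.25-250 μg/well.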

[16] = Thermodynamic solubility of the compound at pH 1; type: physicochemical; conditions: buffer, read-out: Therm_solubility
[17] = Octanol-water partition coefficient, log P of the compound by shake-flask method; type: physicochemical
Procedure, shortened: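 Octanol-water partition coefficient measured by the shake-flask method.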

Salmonella typhimurium [18] = experiment: Induction of mutagenesis in Salmonella Typhimurium TA98 in presence of rat liver S9 fraction by Ames test; type: toxicity, organism-based; conditions: salmonella enterica subsp. enterica serovar typhimurium; procedure, shortened: as §4
Salmonella typhimurium [19] = experiment: Induction of mutagenesis in Salmonella Typhimurium TA100 in absence of rat liver S9 fraction by Ames test; type: toxicity, organism-based; conditions: salmonella enterica subsp. enterica serovar typhimurium; procedure, shortened: as §4
[20] = Plasma protein binding in human at 10 uM; type: ADME, cell-free; conditions: read-out: PPB (converted)
Procedure, shortened: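 Human plasma protein binding measured by equilibrium dialysis, with overnight incubation of compound at 10 μM containing 1% DMSO.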

Salmonella typhimurium [21] = experiment: Induction of mutagenesis in Salmonella Typhimurium TA98 in absence of rat liver S9 fraction by Ames test; type: toxicity, organism-based; conditions: salmonella enterica subsp. enterica serovar typhimurium; procedure, shortened: as §4
[22] = Thermodynamic solubility of the compound at pH 7.4; type: physicochemical; conditions: buffer, read-out: Therm_solubility

Compound: O=C(N[C@@H]1COc2nc([N+](=O)[O-])cn2C1)c1ccc(OC(F)(F)F)cc1
- solubility kinetic [1]: 109 µg/mL (≈ 293 µM)

Compound: CN(C(=O)c1ccc(OC(F)(F)F)cc1)[C@@H]1COc2nc([N+](=O)[O-])cn2C1
- solubility kinetic [1]: 17 µg/mL (≈ 44 µM)

Compound: O=[N+]([O-])c1cn2c(n1)OC[C@@H](NS(=O)(=O)c1ccc(OC(F)(F)F)cc1)C2
- solubility kinetic [1]: 6.1 µg/mL (≈ 14.9 µM)

Compound: CN([C@@H]1COc2nc([N+](=O)[O-])cn2C1)S(=O)(=O)c1ccc(OC(F)(F)F)cc1
- solubility kinetic [1]: 15 µg/mL (≈ 35.5 µM)

Compound: O=C(CN[C@@H]1COc2nc([N+](=O)[O-])cn2C1)c1ccc(OC(F)(F)F)cc1
- solubility kinetic [1]: 21 µg/mL (≈ 54.4 µM)

Compound: O=C(Nc1ccc(OC(F)(F)F)cc1)N[C@@H]1COc2nc([N+](=O)[O-])cn2C1
- solubility kinetic [1]: 93 µg/mL (≈ 240 µM)

Compound: O=C(N[C@@H]1COc2nc([N+](=O)[O-])cn2C1)OCc1ccc(-c2ccc(OC(F)(F)F)cc2)cc1
- solubility kinetic [1]: 0.67 µg/mL (≈ 1.4 µM)

Compound: O=C(Nc1cccc(-c2ccc(OC(F)(F)F)cc2)c1)N[C@@H]1COc2nc([N+](=O)[O-])cn2C1
- remaining at 1 h [2]: 86%
- remaining at 1 h [3]: 88%
- solubility kinetic [1]: 3 µg/mL (≈ 6.47 µM)
- fold change (FC) [4]: <0.01

Compound: O=C(Nc1ccc(-c2ccc(OC(F)(F)F)cc2)cc1)N[C@@H]1COc2nc([N+](=O)[O-])cn2C1
- Kp [5]: > 9
- AUC(0-inf) [6]: > 60000 ng·h/mL
- remaining at 1 h [2]: 91%
- remaining at 1 h [3]: 90%
- Cmax [7]: 480 ng/mL
- solubility kinetic [1]: 0.17 µg/mL (≈ 0.367 µM)
- Cmax [8]: 4700 ng/mL
- fold change (FC) [4]: 1
- AUC(0-inf) [9]: 6610 ng·h/mL
- half-life [10]: 6.3 h

Compound: O=C(NCc1ccc(-c2ccc(OC(F)(F)F)cc2)cc1)N[C@@H]1COc2nc([N+](=O)[O-])cn2C1
- solubility kinetic [1]: 0.94 µg/mL (≈ 1.97 µM)

Compound: O=C(Nc1cccc(-c2ccc(OC(F)(F)F)cc2)c1)O[C@@H]1COc2nc([N+](=O)[O-])cn2C1
- remaining at 1 h [2]: 88%
- remaining at 1 h [3]: 93%
- solubility kinetic [1]: 0.07 µg/mL (≈ 0.151 µM)
- fold change (FC) [4]: 3.4

Compound: O=C(Nc1cccc(-c2ccc(C(F)(F)F)nc2)c1)O[C@@H]1COc2nc([N+](=O)[O-])cn2C1
- remaining at 1 h [2]: 89%
- remaining at 1 h [3]: 80%
- solubility kinetic [1]: 5.8 µg/mL (≈ 12.9 µM)
- fold change (FC) [4]: 0.02

Compound: O=C(Nc1ccc(-c2ccc(OC(F)(F)F)cc2)cc1)O[C@@H]1COc2nc([N+](=O)[O-])cn2C1
- Kp [5]: > 3
- AUC(0-inf) [6]: > 136000 ng·h/mL
- remaining at 1 h [2]: 100%
- remaining at 1 h [3]: 98%
- Cmax [7]: 520 ng/mL
- Cmax [8]: 6900 ng/mL
- fold change (FC) [11]: 0.35
- fold change (FC) [4]: 5
- AUC(0-inf) [9]: 44900 ng·h/mL
- half-life [10]: 62.3 h

Compound: O=C(NCc1ccc(-c2ccc(OC(F)(F)F)cc2)cc1)O[C@@H]1COc2nc([N+](=O)[O-])cn2C1
- solubility kinetic [1]: 0.34 µg/mL (≈ 0.711 µM)

Compound: O=C(O[C@@H]1COc2nc([N+](=O)[O-])cn2C1)N1CC[C@H](Oc2ccc(OC(F)(F)F)cc2)C1
- solubility kinetic [1]: 21 µg/mL (≈ 45.8 µM)

Compound: O=C(O[C@@H]1COc2nc([N+](=O)[O-])cn2C1)N1CCC(Oc2ccc(C(F)(F)F)nc2)CC1
- solubility kinetic [1]: 94 µg/mL (≈ 206 µM)

Compound: CN(Cc1ccc(OC(F)(F)F)cc1)C1CCN(C(=O)O[C@@H]2COc3nc([N+](=O)[O-])cn3C2)CC1
- solubility kinetic [1]: 11 µg/mL (≈ 22 µM)

Compound: O=C(COc1ccc(-c2ccc(OC(F)(F)F)cc2)cc1)N[C@@H]1COc2nc([N+](=O)[O-])cn2C1
- solubility kinetic [1]: 0.96 µg/mL (≈ 2.01 µM)

Compound: O=C(Cc1ccc(-c2ccc(OC(F)(F)F)cc2)cc1)N[C@@H]1COc2nc([N+](=O)[O-])cn2C1
- solubility kinetic [1]: 1.8 µg/mL (≈ 3.89 µM)

Compound: O=C(CO[C@@H]1COc2nc([N+](=O)[O-])cn2C1)Nc1ccc(OC(F)(F)F)cc1
- remaining at 1 h [2]: 100%
- remaining at 1 h [3]: 85%
- solubility kinetic [1]: 68 µg/mL (≈ 169 µM)
- fold change (FC) [4]: 0.33

Compound: CN(C(=O)N(C)[C@@H]1COc2nc([N+](=O)[O-])cn2C1)c1ccc(OC(F)(F)F)cc1
- solubility kinetic [1]: 38 µg/mL (≈ 91.5 µM)

Compound: O=[N+]([O-])c1cn2c(n1)OC[C@@H](NC(=S)Nc1ccc(OC(F)(F)F)cc1)C2
- solubility kinetic [1]: 12 µg/mL (≈ 29.8 µM)

Compound: O=C(NCc1ccc(OC(F)(F)F)cc1)N[C@@H]1COc2nc([N+](=O)[O-])cn2C1
- solubility kinetic [1]: 32 µg/mL (≈ 79.7 µM)

Compound: O=C(Nc1ccc(OC(F)(F)F)cc1)O[C@@H]1COc2nc([N+](=O)[O-])cn2C1
- Kp [5]: 1.5
- AUC(0-inf) [6]: 43300 ng·h/mL
- remaining at 1 h [2]: 88%
- remaining at 1 h [3]: 89%
- Cmax [7]: 1400 ng/mL
- half-life [12]: 4.1 h
- solubility kinetic [1]: 5.4 µg/mL (≈ 13.9 µM)
- Cmax [8]: 3800 ng/mL
- fold change (FC) [11]: 0.02
- fold change (FC) [4]: 0.39
- AUC(0-inf) [9]: 28500 ng·h/mL
- half-life [10]: 9.8 h

Compound: CN(C(=O)O[C@@H]1COc2nc([N+](=O)[O-])cn2C1)c1ccc(OC(F)(F)F)cc1
- remaining at 1 h [2]: 37%
- remaining at 1 h [3]: 1%
- solubility kinetic [1]: 18 µg/mL (≈ 44.7 µM)
- fold change (FC) [4]: 5.3

Compound: O=C(NCc1ccc(OC(F)(F)F)cc1)O[C@@H]1COc2nc([N+](=O)[O-])cn2C1
- solubility kinetic [1]: 10 µg/mL (≈ 24.9 µM)

Compound: C[C@]1(COc2ccc(N3CCC(Oc4ccc(OC(F)(F)F)cc4)CC3)cc2)Cn2cc([N+](=O)[O-])nc2O1
- fold change (FC) [13]: 3
- fold change (FC) [14]: 3

Compound: O=C(COc1ccc(OC(F)(F)F)cc1)N[C@@H]1COc2nc([N+](=O)[O-])cn2C1
- solubility kinetic [1]: 43 µg/mL (≈ 107 µM)

Compound: O=[N+]([O-])c1cn2c(n1)OC[C@@H](NCc1ccc(OC(F)(F)F)cc1)C2
- solubility kinetic [1]: 131 µg/mL (≈ 366 µM)

Compound: O=[N+]([O-])c1cn2c(n1)OC[C@@H](OCc1ccc(OC(F)(F)F)cc1)C2 [PRETOMANID]
- Activity (Salmonella typhimurium [15]): Non-toxic
- solubility thermodynamic [16]: 30 µM (≈ 10.8 µg/mL)
- logP [17]: 2.52
- Activity (Salmonella typhimurium [18]): Non-toxic
- fold change (FC) [13]: 2
- Activity (Salmonella typhimurium [19]): Non-toxic
- fraction unbound at 10 µM [20]: 0.06
- Activity (Salmonella typhimurium [21]): Non-toxic
- solubility thermodynamic [22]: 30 µM (≈ 10.8 µg/mL)

Reference: ChEMBL document CHEMBL1944507, “Structure-activity relationships for amide-, carbamate-, and urea-linked analogues of the tuberculosis drug (6S)-2-nitro-6-{[4-(trifluoromethoxy)benzyl]oxy}-6,7-dihydro-5H-imidazo[2,1-b][1,3]oxazine (PA-824)” (J Med Chem, 2012)
